# Test results reported in ChEMBL document CHEMBL1806428, “Design and synthesis of spiro derivatives of parthenin as novel anti-cancer agents” (Eur J Med Chem, 2011).
# pIC50: −log10 of the molar value. “And” between values parts separate entries of the source, which are not always exact repeats. Equal values may be shown once.
# Tests used:
# Assay type in all cases: functional, cell-based
# DU-145 = test: Cytotoxicity against human DU145 cells assessed as cell growth after 48 hrs by sulforhodamine B assay
# In short: (§1)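 Log-phase cells seeded at 10^4/well and allowed to attach for 24 h at 37 °C, 5% CO2. Exposed for 48 h to 0.1–100 (1:10 serial dilutions), four replicate wells per condition. Fixed with cold 50% TCA for 1 h at 4 °C, stained with sulforhodamine B, dye dissolved in Tris, OD read at 540 nm. Blank-subtracted growth expressed relative to untreated cells (100%); IC50 reported.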
# SW-620 = test: Cytotoxicity against human SW620 cells assessed as cell growth after 48 hrs by sulforhodamine B assay; in short: as §1
# PC-3 = test: Cytotoxicity against human PC3 cells assessed as cell growth after 48 hrs by sulforhodamine B assay; in short: as §1
SMILES,"pIC50 (DU-145; Homo sapiens, DU-145, 48 h)",pIC50 (DU-145; du-145),"pIC50 (SW-620; Homo sapiens, SW-620, 48 h)",pIC50 (SW-620; sw-620),"pIC50 (PC-3; Homo sapiens, PC-3, 48 h)",pIC50 (PC-3; pc-3)
C[C@H]1CC[C@@H]2[C@@H](OC(=O)[C@]23CC(c2ccc(Cl)cc2)N(c2ccccc2)O3)[C@]2(C)C(=O)C=C[C@@]12O (some centres not stated),5.15,5.22,5.12,5.29,5.11,4.92
Cc1ccccc1C1C[C@@]2(ON1c1ccccc1)C(=O)O[C@@H]1[C@H]2CC[C@H](C)[C@]2(O)C=CC(=O)[C@@]12C (some centres not stated),5.35,5.29,4.92,5.05,4.82,–
C[C@H]1CC[C@@H]2[C@@H](OC(=O)[C@]23CC(c2ccccc2F)N(c2ccccc2)O3)[C@]2(C)C(=O)C=C[C@@]12O (some centres not stated),5.39,5.22,5.05,4.99,5.57,5.60
COc1ccc(C2C[C@@]3(ON2c2ccccc2)C(=O)O[C@@H]2[C@H]3CC[C@H](C)[C@]3(O)C=CC(=O)[C@@]23C)cc1Br (some centres not stated),5.20,5.27,5.17,5.05,5.24,5.09
COc1ccc(C2C[C@@]3(ON2c2ccccc2)C(=O)O[C@@H]2[C@H]3CC[C@H](C)[C@]3(O)C=CC(=O)[C@@]23C)cc1 (some centres not stated),5.19,5.15,5.14,5.38,5.24,5.22
COc1cccc(C2C[C@@]3(ON2c2ccccc2)C(=O)O[C@@H]2[C@H]3CC[C@H](C)[C@]3(O)C=CC(=O)[C@@]23C)c1 (some centres not stated),5.00,4.96,5.12,5.18,4.92,5.05
C[C@H]1CC[C@@H]2[C@@H](OC(=O)[C@]23CC(c2cccc(Cl)c2)N(c2ccccc2)O3)[C@]2(C)C(=O)C=C[C@@]12O (some centres not stated),5.13,5.22,5.21,4.98,5.09,4.92
C[C@H]1CC[C@@H]2[C@@H](OC(=O)[C@]23CC(c2ccccc2)N(c2ccccc2)O3)[C@]2(C)C(=O)C=C[C@@]12O (some centres not stated),5.25,5.19,5.28,5.22,5.24,5.05
C[C@H]1CC[C@@H]2[C@@H](OC(=O)[C@]23CC(c2ccc([N+](=O)[O-])cc2)N(c2ccccc2)O3)[C@]2(C)C(=O)C=C[C@@]12O (some centres not stated),5.25,5.22,5.24,5.29,5.08,5.03
C[C@H]1CC[C@@H]2[C@@H](OC(=O)[C@]23CC(c2c(F)c(F)c(F)c(F)c2F)N(c2ccccc2)O3)[C@]2(C)C(=O)C=C[C@@]12O (some centres not stated),5.03,5.21,5.52,5.26,5.25,5.30
C[C@H]1CC[C@@H]2[C@@H](OC(=O)[C@]23CC(c2c(F)cccc2F)N(c2ccccc2)O3)[C@]2(C)C(=O)C=C[C@@]12O (some centres not stated),4.92,5.05,5.30,5.14,5.60,5.64
C[C@H]1CC[C@@H]2[C@@H](OC(=O)[C@]23CC(c2ccccc2Cl)N(c2ccccc2)O3)[C@]2(C)C(=O)C=C[C@@]12O (some centres not stated),5.22,5.39,5.26,5.04,5.46,5.20
C[C@H]1CC[C@@H]2[C@@H](OC(=O)[C@]23CC(c2ccc(C#N)cc2)N(c2ccccc2)O3)[C@]2(C)C(=O)C=C[C@@]12O (some centres not stated),5.30,5.15,5.32,5.30,5.32,5.04
C[C@H]1CC[C@@H]2[C@@H](OC(=O)[C@]23CC(c2ccc(F)cc2)N(c2ccccc2)O3)[C@]2(C)C(=O)C=C[C@@]12O (some centres not stated),5.19,5.30,5.14,5.22,–,5.24 and 4.92
